Results reported in PMC4321732 (Structure (London, England : 1993), 2015).
*1 amine or outer side, *2 acyl side, *3 side chain or, on linkers, in order; H or OH if unused. Where no end group is shown, it is not given here. [ ]: non-standard residue; d: D form. KCme2 = N-dimethylated aminoethylcysteine, CN(C)CCSC[C@H](N[*:1])C(=O)[*:2]; Me2 = dimethyl group on the Lys side-chain amine

How the values were obtained:
[1] = biological target: T1, 53BP1 TTD (Homo sapiens, UniProt Q12888); assay: NMR titration; type: binding; conditions: 1H,15N HSQC, 298 K; for effect of glycine mutation on CSPs in 15N-labeled TTD: 0.1–0.2 mM TTD, glycine mutants of p53KC370me2 peptide
T1 sequence (Q12888 1484-1603): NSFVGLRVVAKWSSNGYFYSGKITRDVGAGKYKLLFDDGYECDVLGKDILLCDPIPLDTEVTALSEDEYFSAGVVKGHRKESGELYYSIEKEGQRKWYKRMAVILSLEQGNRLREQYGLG

[2] = biological target: T1, 53BP1 TTD; assay: NMR solution structure of TTD-peptide complex; conditions: 298 K, 25 mM sodium phosphate pH 7.5
Summary of the method: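 Complexes of the 53BP1 tandem Tudor domain with dimethylated p53 peptides (residues 363–377 or 376–387) recorded on a 700 MHz cryoprobe in 90% H2O/10% D2O or 100% D2O with 1.5 mM NaN3. Samples were 2 mM 13C/15N-TTD with 6 mM unlabeled peptide, or 2 mM labeled dimethyllysine-analog peptide with 5 mM TTD. Intermolecular NOEs came from filtered 13C-edited NOESY-HSQC.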

[3] = biological target: T1, 53BP1 TTD; conditions: monomeric TTD; ref Roy et al., 2010; cited from earlier work
[4] = biological target: CL-TTD (Homo sapiens, UniProt Q12888, C1525A/C1535A); assay: NMR titration; type: binding; conditions: 1H,15N HSQC, 298 K, 0.1–0.2 mM CL-TTD
CL-TTD, sequence (Q12888 1481-1603 C1525A/C1535A): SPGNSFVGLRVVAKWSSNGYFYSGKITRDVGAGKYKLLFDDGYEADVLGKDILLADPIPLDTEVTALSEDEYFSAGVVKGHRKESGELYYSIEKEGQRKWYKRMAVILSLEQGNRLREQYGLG

[5] = tested on: GST-tagged 53BP1 TTD; assay: Peptide microarray; type: binding, human; conditions: normalized mean intensities of four arrays
[6] = biological target: T1, 53BP1 TTD; assay: Overall preference of 53BP1 TTD from peptide library, fluorescence and NMR; type: binding; conditions: overall conclusion from library, fluorescence and NMR results

With “p53H365GKC370me2: p53KC370me2 peptide with H365 substituted with glycine (GHMRAGSSHL[KCme2]SKKGQST)” the “effect of glycine mutation on CSPs in 15N-labeled TTD” value (“effect of glycine mutation on CSPs” below) [1] was “Alterations in CSPs”.

For “p53H368GKC370me2: p53KC370me2 peptide with H368 substituted with glycine (GHMRAHSSGLCSKKGQST; not fully specified (residue 11))”, the “effect of glycine mutation on CSPs” value [1] was “Alterations in CSPs”.

For “p53K370me2: p53K370me2 (residues 363–377) peptide, chemically synthesized (RAHSSHLK(Me2)SKKGQST)”, the “site of dimethyllysine indicated by pattern of CSPs” value [1] is listed as “fully consistent with K370me2 occupying the aromatic cage”, the “protein-peptide interface area in NMR ensemble” value [2] is listed as 707 ± 43 Å^2 and the Kd [3] is listed as 20 µM.

With “p53K382me2: p53K382me2 (residues 376–387) peptide, chemically synthesized (STSRHKK(Me2)LMFKT)” the “chemical shift / resonance intensity changes in 15N-labelled CL-TTD” value [4] was “substantial chemical shift changes”, the “binding in peptide library screen” value [5] was “recognized primarily” and the “protein-peptide interface area in NMR ensemble” value [2] was 678 ± 60 Å^2. For the same substance, the “preference of 53BP1 TTD module” value [6] was “strong preference” and the Kd [3] was 0.9 µM.

For “p53KC370me2K372G: p53KC370me2 peptide with K372 substituted with glycine (GHMRAHSSHLCSGKGQST; not fully specified (residue 11))”, the “effect of glycine mutation on CSPs” value [1] was “caused the same CSPs as the wild type p53KC382me2 peptide”.

For “p53KC370me2K373G: p53KC370me2 peptide with K373 substituted with glycine (GHMRAHSSHLCSKGGQST; not fully specified (residue 11))”, the “effect of glycine mutation on CSPs” value [1] was “caused the same CSPs as the wild type p53KC382me2 peptide”.

In the case of “p53L369GKC370me2: p53KC370me2 peptide with L369 substituted with glycine (GHMRAHSSHGCSKKGQST; not fully specified (residue 11))”, the “effect of glycine mutation on CSPs” value [1] is reported as “Alterations in CSPs”.
